# Results as given in article PMC10871334 (bioRxiv, 2024).
# pIC50: −log10 of the molar value. “Also recorded” adds a separate entry of the source.
# Key:
# SUGCT [1] = biological target: T1, SUGCT (Homo sapiens, UniProt Q9HAC7); assay: Fluorometric SUGCT enzyme assay coupled to HMG-CoA reductase; type: biochemical; conditions: for SUGCT inhibition at 10 μM (in words): repurchased hits
# T1 sequence (Q9HAC7 31-438 limits assumed): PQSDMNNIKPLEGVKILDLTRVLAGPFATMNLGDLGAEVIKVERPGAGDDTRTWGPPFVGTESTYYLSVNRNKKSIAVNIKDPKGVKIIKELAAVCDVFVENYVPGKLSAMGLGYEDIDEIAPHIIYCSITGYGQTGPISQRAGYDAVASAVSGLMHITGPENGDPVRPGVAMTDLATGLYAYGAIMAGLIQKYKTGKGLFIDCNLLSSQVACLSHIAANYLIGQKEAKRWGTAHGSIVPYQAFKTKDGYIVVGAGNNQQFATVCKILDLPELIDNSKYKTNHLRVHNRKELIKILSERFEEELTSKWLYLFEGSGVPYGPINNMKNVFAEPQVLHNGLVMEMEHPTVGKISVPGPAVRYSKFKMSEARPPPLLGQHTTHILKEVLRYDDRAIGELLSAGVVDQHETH
# SUGCT [2] = biological target: T1, SUGCT; type: biochemical; conditions: HMG-CoA as CoA donor, 30 minutes
# [3] = tested on: SUGCT overexpressing GA1 HEK-293 cells; assay: C5DC in SUGCT overexpressing GA1; type: cell-based, human; conditions: treatment of SUGCT overexpressing GA1 HEK-293 cells
# How it was run: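 Stable SUGCT overexpression in Flp-In 293 cells by co-transfection with Flp recombinase and selection in 100 μg/ml hygromycin B for 2–3 weeks. GCDH knocked out by CRISPR-Cas9, with single-clone sorting. Cells grown at 37°C, 5% CO2 in DMEM with 10% FBS. Metabolites extracted with cold methanol:acetonitrile:water 5:3:2 overnight at −80°C, then analysed by reverse-phase C18 LC-MS in positive mode.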
# [4] = biological target: T2, human HMG-CoA reductase (HMGCR) (Homo sapiens, UniProt P04035); assay: Spectrophotometric HMGCR counter-screen assay; type: biochemical; conditions: up to 100 μM
# T2 sequence (P04035 426-888): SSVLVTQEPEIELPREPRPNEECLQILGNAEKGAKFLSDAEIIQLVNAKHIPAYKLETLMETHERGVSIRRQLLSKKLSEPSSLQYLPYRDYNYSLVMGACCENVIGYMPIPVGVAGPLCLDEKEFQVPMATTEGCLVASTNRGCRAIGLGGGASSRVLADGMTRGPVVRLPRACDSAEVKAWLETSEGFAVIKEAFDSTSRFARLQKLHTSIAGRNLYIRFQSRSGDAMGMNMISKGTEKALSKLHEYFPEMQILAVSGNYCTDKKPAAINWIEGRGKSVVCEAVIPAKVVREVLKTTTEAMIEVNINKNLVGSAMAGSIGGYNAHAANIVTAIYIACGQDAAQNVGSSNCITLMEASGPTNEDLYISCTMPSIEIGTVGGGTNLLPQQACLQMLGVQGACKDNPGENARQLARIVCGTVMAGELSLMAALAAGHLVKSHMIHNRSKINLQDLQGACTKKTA
# How it was run: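 Human HMGCR catalytic domain (residues 426–888), N-terminal His-tagged, expressed in E. coli and IMAC-purified. Assay contains 9 U/L HMGCR, 150 μM HMG-CoA, 300 μM NADPH, 4 mM DTT and 0.1% Triton X-100 in 100 mM potassium phosphate, pH 7.4. NADPH consumption is followed by absorbance at 340 nm.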
smiles,measurement,setting,value
"O=C(O)CCCC(=O)O [Glutarate, glutarate]",mode of inhibition,"SUGCT [1]; with respect to HMG, increases apparent Km for HMG",competitive inhibitor
CCCCC(=O)N(Cc1ccc(-c2ccccc2-c2nnn[nH]2)cc1)[C@H](C(=O)O)C(C)C [Valsartan],conversion into a CoA ester by SUGCT,SUGCT [2],no evidence
same,effect on C5DC / activity in cells,[3],did not observe a decrease in C5DC; also recorded: unable to detect activity
same,inhibition of HMGCR,[4],did not inhibit
same,SUGCT inhibition at 10 μM (in words),SUGCT [1],inhibited
same,pIC50,"SUGCT [1]; IC50 (SUGCT inhibition), standard assay, 100 mM potassium phosphate pH 7.4",5.42
same,inhibition at 10 µM,SUGCT [1]; read-out: inhibition of SUGCT at 10 μM,> 50%
CCCCc1nc(Cl)c(CO)n1Cc1ccc(-c2ccccc2-c2nn[nH]n2)cc1 [losartan],activity of Angiotensin II Receptor Blockers on SUGCT (in words),SUGCT [1]; each ARB measured in duplicate at 10 μM,inactive
O=C(O)CCc1nc(-c2ccccc2)c(-c2ccccc2)o1 [oxaprozin],SUGCT inhibition at 10 μM (in words),SUGCT [1],inhibited
CC(C)c1nc(N(C)S(C)(=O)=O)nc(-c2ccc(F)cc2)c1/C=C/[C@@H](O)C[C@@H](O)CC(=O)O [rosuvastatin],result in high throughput screen of FDA approved library,"SUGCT [1]; screening concentration 100 μM, coupled assay also detects HMGCR inhibitors",one of our hits
"CCCCC(=O)N(Cc1ccc(-c2ccccc2-c2nn[nH]n2)cc1)[C@H](C(=O)OCC)C(C)C [valsartan ethyl ester, Valsartan ethyl ester]",effect on C5DC / activity in cells,[3],did not observe a decrease in C5DC
